Paper PMC11471106 (Drug Design, Development and Therapy, 2024)

Tested on: MCF-7 cells
Assay: Inhibition of [125I]I-AM uptake into MCF-7 cells by blocking agents
Type: cell-based
Conditions: blocking agent at 1 mm
Outline: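 Blocking uptake study in MCF-7 cells, cultured and given radiotracer as in the standard uptake assay (serum-free MEM + 0.2% BSA, 37 °C, gamma counting of lysate versus medium). Cells were treated separately with unlabelled parent compound, tamoxifen or 17β-estradiol, each at one stated concentration. Groups were compared by one-way ANOVA with Tukey's multiple comparison test.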

SMILES	effect on uptake of [125I]I-AM into MCF-7 cells
CC/C(=C(\c1ccccc1)c1ccc(OCCN(C)C)cc1)c1ccccc1 [tamoxifen]	significantly inhibited
C[C@]12CC[C@@H]3c4ccc(O)cc4CC[C@H]3[C@@H]1CC[C@@H]2O [estradiol, 17 β -estradiol]	not inhibited
